The list is not random: actives were taken first. Their share in the collection is about 4.3%.
CR mimetic SO: reduction of superoxide in aged yeast, primary screen, HTS | hit rate 0.18% among 330,000 | superoxide response (% of plate mean), % at 10 µM | S. cerevisiae aged cells, superoxide DHE fluorescence; hits give low values;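 active = superoxide response under a set limit, about three screen SD below normal, cut at about 65% in these data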;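 also: yeast aged for seven days with compound at 30 °C before DHE staining; 100% = average MFI of all compound-treated wells on the plate with controls excluded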
SR-BI DiI inh: inhibitors of SR-BI mediated HDL lipid uptake, primary screen, ldlA[mSR-BI] cells, fluorescence, single point. Scavenger receptor class B member 1 (Mus musculus), Q61009. ldlA[mSR-BI] CHO cells, DiI-HDL uptake fluorescence, 3 h. inhibition, % at 12.5 µM. hit rate 0.96% among 320,000. AID 488896, 2010;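 active = mean replicate inhibition of at least 70% and a set share of replicates each scoring 70 or more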;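 also: 0% = median of neutral control wells and 100% = median of positive control wells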
Target sequence (Q61009 whole entry, looked up): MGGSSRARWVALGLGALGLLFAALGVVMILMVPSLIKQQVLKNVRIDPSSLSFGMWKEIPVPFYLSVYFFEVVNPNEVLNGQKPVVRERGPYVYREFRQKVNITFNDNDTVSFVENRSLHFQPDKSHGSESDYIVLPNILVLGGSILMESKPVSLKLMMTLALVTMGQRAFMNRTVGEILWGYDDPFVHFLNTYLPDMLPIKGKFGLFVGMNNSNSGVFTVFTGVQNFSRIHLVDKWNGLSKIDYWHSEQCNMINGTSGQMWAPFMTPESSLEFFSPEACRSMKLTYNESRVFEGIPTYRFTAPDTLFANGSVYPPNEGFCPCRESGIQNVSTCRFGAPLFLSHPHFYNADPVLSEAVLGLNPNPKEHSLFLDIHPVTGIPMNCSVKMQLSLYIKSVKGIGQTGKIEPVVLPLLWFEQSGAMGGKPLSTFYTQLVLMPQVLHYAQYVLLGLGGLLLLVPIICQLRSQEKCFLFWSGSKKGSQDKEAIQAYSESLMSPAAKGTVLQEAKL
AHR activator: AHR activators, primary screen, cell-based, luminescence, luciferase reporter, human; hit rate 2.5% among 320,000; AID 2796, 2010; AHR-responsive luciferase reporter cells; Aryl hydrocarbon receptor (Homo sapiens), P35869; activation, % at 5 µM; in the data active = activation above about 47%;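 also: 0% = vehicle wells and 100% = reference agonist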
SMARCA2 act: SMARCA2 (BRM) function activators, primary screen, cell-based, luminescence, high throughput. MG213 cells, MMTV-luciferase reporter, dexamethasone, overnight. activation, % at 9.1 µM. hit rate 1% among 370,000; in the data active = activation above about 7.8%;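 also: 0% = vehicle wells and 100% = reference activator wells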
Lipid droplet: inhibitors of hepatocyte lipid droplet formation, primary screen, imaging, high-throughput imaging, BODIPY stain; AML12 mouse hepatocytes, oleate lipid droplets; inhibition, % at 6.5 µM; hit rate 0.4% among 240,000; AID 1656, 2009;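 active = lipid droplet intensity inhibited by at least 50%, with more than 500 cells counted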
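Test system: AML12 mouse liver cells; schedule: overnight exposure; technique: high-content imaging of BODIPY-stained droplets and DAPI nuclei; read-out: % inhibition of corrected integrated BODIPY droplet signal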
SR-BI uptake up: activators of SR-BI mediated DiI-HDL uptake, primary screen, ldlA[mSR-BI] CHO cells, DiI fluorescence; hit rate 0.096% among 320,000; 3 h; 100 = double the neutral-control signal; activation, % at 12.5 µM; AID 504775, 2011;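 active = mean replicate activation of at least 60% and every replicate at or above 60%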;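 also: 0% = median plate neutral-control signal and 100% = twice that signal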
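System: LDL receptor-deficient CHO ldlA cells overexpressing murine SR-BI | Timing: 3 h uptake period with compound, 37 °C | Medium: HEPES-buffered (25 mM, pH 7.4) F12 plus 0.5% BSA | Dosing: Single-point compound dose | Signal: Bottom-read fluorescence, 550/595 nm | Read-out: Retained DiI signal reflecting DiI-HDL uptake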
An asterisk follows results filed as active; u = inconclusive; x = not tested or not shown.

SMILES | CR mimetic SO | SR-BI DiI inh | AHR activator | SMARCA2 act | Lipid droplet | SR-BI uptake up
COc1ccccc1NC(=O)Nc1nc(CC(=O)NCc2ccc(F)cc2)cs1 | 104.1 | 72.5* | 9.1 | -3.8 | x | -72.5
Cc1ccc2nc(/C(C#N)=C/c3ccccc3C(=O)O)[nH]c2c1 | 93.9 | -8.2 | 29.6 | 2.7 | -2.3 | 8.2
Cn1c(N)c(C(C[N+](=O)[O-])c2c(F)cccc2Cl)c(=O)n(C)c1=O (configuration not stated) | 109.0 | -22.2 | 1.3 | -3.3 | -5.9 | 22.2
COc1ccc2c(c1)CO[C@H]([C@H](O)CO)[C@H]2/C=C/c1ccccc1 | x | x | x | -4.7 | x | x
Nn1c(SCC(=O)Nc2ccc(OCc3ccccc3)cc2)nnc1-c1cc(-c2ccc(F)cc2)n[nH]1 | x | x | x | -4.3 | x | x
CCCCN(C)C(=O)CSc1nnc(-c2cccnc2)n1C1CCCCC1 | x | x | x | 2.2 | x | x
CCOc1ccc(NC(=O)c2cc(S(=O)(=O)N3CCCCC3)c[nH]2)cc1 | 97.4 | 8.0 | 48.0* | -3.4 | 6.0 | -10.0
c1ccc(-c2ccc(C3=Nn4c(nnc4-c4ccccn4)SC3)cc2)cc1 | x | x | x | -3.7 | x | x
COC(=O)C1CN(Cc2ccc(OC)cc2)CCS(=O)(=O)N1Cc1cn(Cc2ccc(C)cc2)nn1 (configuration not stated) | x | x | x | -1.2 | x | x
O=C(COc1ccc(/C=N/NC(=O)c2cc3ccccc3o2)cc1Cl)Nc1ccccc1 | 110.1 | 74.5* | -0.4 | x | 3.2 | -74.5
Cc1ccc(S(=O)(=O)N2CCN(C(=O)C3CC(=O)N(c4ccc5c(c4)OCCO5)C3)CC2)cc1 (configuration not stated) | 87.0 | -2.6 | 0.0 | -2.6 | x | 2.6
CC1=NN(C(=O)c2ccncc2)C(=O)C1N=Nc1ccc2ccccc2c1 (configuration not stated) | x | 4.0 | x | 1.6 | x | -4.0
Cc1ccc2nc(SC(C)C(=O)NC3CCCC3)[nH]c2c1 (configuration not stated) | 80.5 | -0.5 | 48.7* | 2.4 | x | 0.5
CC(C)c1cc(C(=O)N/N=C/c2c[nH]c3ccccc23)n[nH]1 | 94.8 | 27.7 | 20.5 | -0.1 | -6.4 | -27.7
COc1ccc(C(=O)OCCN(C)C2CN(Cc3cn(Cc4cccc(F)c4)nn3)S(=O)(=O)C2)cc1OC (configuration not stated) | x | x | x | -1.2 | x | x
COc1cccc(CNc2ccc(S(N)(=O)=O)cc2)c1OCc1ccccc1F | 99.2 | 22.6 | 48.3* | -3.6 | -13.1 | -22.6
COc1ccc(Oc2nc(-c3ccncc3)nc3ccccc23)cc1 | 97.6 | 45.4 | 16.7 | -0.9 | -11.7 | -45.4
CCN(CC)c1ccc(-c2sc(Nc3ccccc3)n[n+]2-c2ccc(F)cc2)cc1 | 106.8 | 23.6 | 63.3* | -1.3 | -0.2 | -23.6
Clc1cccc(-c2nnc(-c3ccccc3)o2)c1 | 89.1 | -1.8 | 65.3* | 7.2 | -1.3 | 1.8
CCc1ccccc1NC1Nc2cc(C)nn2S1 (configuration not stated) | 116.9 | 3.9 | 3.7 | -3.5 | -9.0 | -3.9
CC(C)C(C#CC1CC1)NCc1ccc2c(c1)OCO2 (configuration not stated) | x | x | x | 2.5 | x | x
O=c1cccc2n1Cc1cc3ccccc3nc1-2 | 105.4 | -18.0 | 58.0* | 5.5 | -1.7 | 18.0
CCCCCCCCN1C(=O)[C@@H](CC(=O)NCc2ccc(C)o2)C[C@@]2(C(=O)OC)C1=C[C@H](COCc1ccccc1)O[C@@H]2C | x | x | x | -2.3 | x | x
C#CCN1CC(N(C)CCOC(=O)CCCc2ccccc2)CS1(=O)=O (configuration not stated) | x | x | x | -0.5 | x | x
Cc1nc2c(ccc3nc(NC(=O)c4ccc5c(c4)OCCO5)sc32)s1 | 91.5 | 74.9* | -0.8 | 7.6 | x | -74.9
SMILES | CR mimetic SO | SR-BI DiI inh | AHR activator | SMARCA2 act | Lipid droplet | SR-BI uptake up
COc1cccc(CNC(=S)OC2CCC23CCC(c2ccccc2)CC3)c1 (configuration not stated) | x | x | x | -2.0 | x | x
COc1ccc(-c2cn3cc(C)ccc3n2)cc1OC | 96.4 | -5.8 | -22.2 | 5.7 | 0.0 | 5.8
COc1ccc(NC(=O)c2sc3nc(-c4cccnc4)ccc3c2N)cc1 | 99.2 | u | -11.2 | -2.4 | -12.7 | -71.8
O=C(CN1CCCC1)Nc1c2c(nc3ccccc13)N(Cc1ccccc1)CC2 | 95.3 | -19.2 | 71.2* | -1.1 | 6.6 | 19.3
Cc1[nH]n(-c2ccccc2)c(=O)c1/C=N/NC(=O)c1ccc(O)cc1O | 90.1 | 43.9 | 9.9 | x | x | -43.9
CCCCCCCCN1C(=O)[C@@H](CC(=O)N2CCSCC2)C[C@@]2(C(=O)OC)C1=C[C@H](C(C)C)O[C@@H]2C1CC1 | x | x | x | -0.9 | x | x

Assay outcomes (PubChem)
